Measurements as given in publication PMC8341878 (RSC Chemical Biology, 2020).
Converted amounts (≈) assume the structure as drawn. “And” between values parts separate entries of the source, which are not always exact repeats. Equal values may be shown once. Peptide text beside a SMILES is read from it.

Tests used:
E. coli D22 strain = assay: Microdilution broth assay; format: cell-based, Escherichia coli
Summary of the method: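 E. coli D22 was grown in Mueller Hinton broth to OD600 0.6–0.8, then diluted so wells held about 2 to 5 × 10^5 cfu per mL with serially diluted peptide in MH broth. Plates were read at 620 nm after 18–24 h at 37 °C. MIC was the lowest concentration with no turbidity increase. For MBC, wells were plated on LB agar; ≥99.9% kill versus inoculum. Duplicates, ≥2 independent experiments.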

Mycobacterium smegmatis = settings: cited from earlier work
[1] = target: ^EcSC (E. coli sliding clamp, DnaN) (Escherichia coli, UniProt P0A988); assay: ITC, peptide interaction with E. coli sliding clamp; format: binding
^EcSC (E. coli sliding clamp, DnaN), sequence (P0A988 whole entry): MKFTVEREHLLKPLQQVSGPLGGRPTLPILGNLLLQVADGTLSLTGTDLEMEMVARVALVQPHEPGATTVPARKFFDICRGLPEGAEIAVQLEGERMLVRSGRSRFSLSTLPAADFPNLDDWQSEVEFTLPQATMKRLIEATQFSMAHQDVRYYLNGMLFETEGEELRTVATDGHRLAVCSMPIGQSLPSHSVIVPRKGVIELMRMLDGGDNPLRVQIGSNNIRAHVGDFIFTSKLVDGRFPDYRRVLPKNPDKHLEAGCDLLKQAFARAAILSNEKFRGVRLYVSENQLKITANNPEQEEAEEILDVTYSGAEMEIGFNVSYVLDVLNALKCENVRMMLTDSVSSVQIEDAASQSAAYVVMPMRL
Summary of the method: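 Recombinant His-tagged E. coli DnaN was expressed in BL21(DE3) pLys (IPTG 0.1 mM, 28 °C overnight), purified by Ni-NTA then Source Q, and exchanged into 10 mM Hepes pH 7.4, 0.15 M NaCl, 3 mM EDTA. Peptide (100 to 400 μM) was injected stepwise into 20 or 30 μM clamp at 30 °C. Peptide-into-buffer controls were subtracted. Each titration was run at least twice; mean ± sd.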

[2] = E. coli D22, decrease of at least 99.9% of cell viability vs inoculum, minimum of 2 independent biological replicates

CC1(C)S[C@@H]2[C@H](NC(=O)[C@H](N)c3ccccc3)C(=O)N2[C@H]1C(=O)O [Ampicillin]
MBC (E. coli D22 strain; Escherichia coli, D22STRAIN): 16 µg/mL (≈ 45.8 µM) | MIC (E. coli D22 strain; Escherichia coli, D22STRAIN): 22.9 µM to 45.8 µM and 8 µg/mL to 16 µg/mL

griselimycin
frequency of resistance (Mycobacterium smegmatis): 5 × 10^−10

CC[C@H](C)[C@H](NC(=O)[C@@H](CCCNC(=N)N)NC(=O)[C@H](CCCNC(=N)N)NC(=O)[C@@H]1CCCN1C(=O)[C@@H]1CCCN1C(=O)[C@H](CCCNC(=N)N)NC(=O)[C@@H]1CCCN1C(=O)[C@H](CCCNC(=N)N)NC(=O)[C@@H]1CCCN1C(=O)[C@H](CC(C)C)NC(=O)[C@H](Cc1ccc(O)cc1)NC(=O)[C@@H]1CCCN1C(=O)[C@@H]1CCCN1C(=O)[C@H](CCCCN)NC(=O)[C@H](CC(=O)O)NC(=O)[C@@H](N)C(C)C)C(=O)N[C@@H](Cc1ccc(O)cc1)C(=O)N[C@@H](CC(N)=O)C(=O)N[C@H](CCCNC(=N)N)C(=O)N[C@@H](CC(N)=O)C(=O)NCC(=O)N1CCC[C@H]1C(=O)N[C@@H](CCCNC(=N)N)C(=O)N[C@@H](CCC(N)=O)C(=O)N[C@@H](CC1CCCCC1)C(=O)N[C@@H](CC(=O)O)C(=O)N[C@@H](CC(C)C)C(=O)N[C@@H](Cc1ccccc1)C(=O)O [Onc112-P7] (HELM PEPTIDE1{V.D.K.P.P.Y.L.P.R.P.R.P.P.R.[dR].I.Y.N.[dR].N.G.P.R.Q.[Cha].D.L.F}$$$$V2.0)
Kd ([1]; SD): 200 ± 0.1 nM | MBC (E. coli D22 strain; [2]): 2 µg/mL (≈ 0.576 µM)

CC[C@H](C)[C@H](NC(=O)[C@@H](CCCNC(=N)N)NC(=O)[C@H](CCCNC(=N)N)NC(=O)[C@@H]1CCCN1C(=O)[C@@H]1CCCN1C(=O)[C@H](CCCNC(=N)N)NC(=O)[C@@H]1CCCN1C(=O)[C@H](CCCNC(=N)N)NC(=O)[C@@H]1CCCN1C(=O)[C@H](CC(C)C)NC(=O)[C@H](Cc1ccc(O)cc1)NC(=O)[C@@H]1CCCN1C(=O)[C@@H]1CCCN1C(=O)[C@H](CCCCN)NC(=O)[C@H](CC(=O)O)NC(=O)[C@@H](N)C(C)C)C(=O)N[C@@H](Cc1ccc(O)cc1)C(=O)N[C@@H](CC(N)=O)C(=O)N[C@H](CCCNC(=N)N)C(N)=O [Onc112] (HELM PEPTIDE1{V.D.K.P.P.Y.L.P.R.P.R.P.P.R.[dR].I.Y.N.[dR].[am]}$$$$V2.0)
K D ([1]; ITC at 30 °C, R1 buffer 10 mM Hepes pH 7.4, 0.15 M NaCl, 3 mM EDTA, peptide 100-400 μM into SC 20 or 30 μM, means ± sd of at least 2 independent experiments, ni = no specific interaction): ni | MBC (E. coli D22 strain; [2]): 1 µg/mL (≈ 0.418 µM)

CN(C)[C@@H]1C(O)=C(C(N)=O)C(=O)[C@@]2(O)C(O)=C3C(=O)c4c(O)cccc4[C@@](C)(O)[C@H]3C[C@@H]12 [Tetracycline]
MBC (E. coli D22 strain; Escherichia coli, D22STRAIN): 0.5 µg/mL (≈ 1.13 µM) | MIC (E. coli D22 strain; Escherichia coli, D22STRAIN): 0.56 µM to 1.12 µM and 0.25 µg/mL to 0.5 µg/mL

CC[C@H](C)[C@H](NC(=O)[C@@H]1CCCN1C(=O)[C@H](CCCNC(=N)N)NC(=O)[C@@H]1CCCN1C(=O)[C@@H]1CCCN1C(=O)[C@@H](NC(=O)[C@@H]1CCCN1C(=O)[C@H](CCCNC(=N)N)NC(=O)[C@@H]1CCCN1C(=O)[C@H](CC(C)C)NC(=O)[C@H](Cc1ccc(O)cc1)NC(=O)[C@H](CO)NC(=O)CNC(=O)[C@H](CCCCN)NC(=O)[C@H](CC(=O)O)NC(=O)[C@@H](N)C(C)C)[C@@H](C)O)C(=O)N[C@@H](Cc1ccc(O)cc1)C(=O)N[C@@H](CC(N)=O)C(=O)N[C@@H](CCCNC(=N)N)C(=O)N[C@@H](CC(N)=O)C(=O)NCC(=O)N1CCC[C@H]1C(=O)N[C@@H](CCCNC(=N)N)C(=O)N[C@@H](CCC(N)=O)C(=O)N[C@@H](CC1CCCCC1)C(=O)N[C@@H](CC(=O)O)C(=O)N[C@@H](CC(C)C)C(=O)N[C@@H](Cc1ccccc1)C(=O)O [Py-P7] (HELM PEPTIDE1{V.D.K.G.S.Y.L.P.R.P.T.P.P.R.P.I.Y.N.R.N.G.P.R.Q.[Cha].D.L.F}$$$$V2.0)
MBC (E. coli D22 strain; [2]): 8 µg/mL (≈ 2.42 µM)
